Drawing on ChEMBL document CHEMBL1137007, “Synthesis of 4-substituted pyrido[2,3-d]pyrimidin-4(1H)-one as analgesic and anti-inflammatory agents” (Bioorg Med Chem Lett, 2009), this text covers Activity and UI for six compounds.

Each structure is given as a SMILES string.

The test system of series [1] is Rattus norvegicus. The experiment in a line: Antiinflammatory activity in rat assessed as inhibition of carrageenan-induced paw oedema at 20 mg/kg, po after 3 hrs. Further details: scale not given: the % may be the effect or the level left. Format: functional. Summed up:
(§1)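 Rats, six per group, were dosed orally (10 or 20 mg/kg, suspension in 1% carboxymethyl cellulose) before carrageenan paw injection. Paw volume was read by mercury-displacement plethysmography just before and 30 min, 1, 2 and 3 h after carrageenan. %inhibition = 100[1 − (a − x)/(b − y)], with the test group's pre/post volumes set against the vehicle control group's. Reported as mean ± SEM (n = 6) with ANOVA.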
A general note: Carrageenan injected into the paw causes an acute inflammation.

Series [2] relates to Mus musculus. The experiment in a line: Analgesic activity in Wister albino mice at 20 mg/kg, po after 3 hrs by tail-flick test. A general note: Thermal pain tests record how soon the animal reacts.
Series [3] relates to Rattus norvegicus. The experiment in a line: Antiinflammatory activity in rat assessed as inhibition of carrageenan-induced paw oedema at 20 mg/kg, po after 2 hrs. The format is functional. Also on record: scale not given: the % may be the effect or the level left. Put shortly: as §1
Series [4] has as its system Mus musculus. The series can be described thus: Analgesic activity in Wister albino mice at 20 mg/kg, po after 30 mins by tail-flick test.
For series [5], the system named is Mus musculus. The series can be described thus: Analgesic activity in Wister albino mouse at 20 mg/kg, po after 1 hr by tail-flick test.
In series [6] the test system is Rattus norvegicus. The experiment in a line: Antiinflammatory activity in rat assessed as inhibition of carrageenan-induced paw oedema at 10 mg/kg, po after 2 hrs. The format is functional. Also on record: scale not given: the % may be the effect or the level left. Summed up: as §1
For series [7], the system named is Mus musculus. The series can be described thus: Analgesic activity in Wister albino mice at 10 mg/kg, po after 30 mins by tail-flick test.
The test system of series [8] is Mus musculus. The series can be described thus: Analgesic activity in Wister albino mice at 10 mg/kg, po after 1 hr by tail-flick test.
For series [9], the system named is Rattus norvegicus. The series can be described thus: Antiinflammatory activity in rat assessed as inhibition of carrageenan-induced paw oedema at 10 mg/kg, po after 3 hrs. The format is functional. Further details: scale not given: the % may be the effect or the level left. Summed up:
as §1

For series [10], the system named is Rattus norvegicus. The series can be described thus: Antiinflammatory activity in rat assessed as inhibition of carrageenan-induced paw oedema at 20 mg/kg, po after 30 mins. The format is functional. Further details: scale not given: the % may be the effect or the level left. Put shortly:
as §1

Series [11] deals with Rattus norvegicus. The series can be described thus: Toxicity in Wistar albino rat assessed as ulcer index at 20 mg/kg, ip administered once daily for 3 days. The format is organism-based. Also on record: dose 20 mg/kg, route intraperitoneal. The following applies: in vivo, 72 h. Summed up: (§2)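 Wistar albino rats of either sex (150–200 g), six per group, housed at 25 °C, 45–55% RH, 12-h light/dark cycle and acclimatized one week. Dosing was intraperitoneal as a suspension in 10% v/v Tween-80, with a vehicle-only control group. Animals were fasted 36 h, then pylorus-ligated (Shay method) on day 4 and sacrificed 4 h later for ulcer index. Values are mean ± SEM (n = 6), analysed by one-way ANOVA.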

Series [12] concerns Mus musculus. The experiment in a line: Analgesic activity in Wister albino mice at 20 mg/kg, po after 2 hrs by tail-flick test.
The subject of series [13] is Rattus norvegicus. The experiment in a line: Antiinflammatory activity in rat assessed as inhibition of carrageenan-induced paw oedema at 10 mg/kg, po after 1 hr. The format is functional. Also on record: scale not given: the % may be the effect or the level left. Put shortly:
as §1

Series [14] relates to Mus musculus. The experiment in a line: Analgesic activity in Wister albino mice at 10 mg/kg, po after 3 hrs by tail-flick test.
Series [15] has as its system Rattus norvegicus. The experiment in a line: Antiinflammatory activity in rat assessed as inhibition of carrageenan-induced paw oedema at 10 mg/kg, po after 30 mins. The format is functional. Further details: scale not given: the % may be the effect or the level left. Summed up:
as §1

The test system of series [16] is Rattus norvegicus. The experiment in a line: Antiinflammatory activity in rat assessed as inhibition of carrageenan-induced paw oedema at 20 mg/kg, po after 1 hr. Further details: scale not given: the % may be the effect or the level left. Format: functional. Put shortly:
as §1

In series [17] the test system is Mus musculus. The experiment in a line: Analgesic activity in Wister albino mice at 10 mg/kg, po after 2 hrs by tail-flick test.
In series [18] the test system is Mus musculus. The experiment in a line: Analgesic activity in Wister albino mice at 20 mg/kg, po after 1 hr by tail-flick test.
For series [19], the system named is Rattus norvegicus. The series can be described thus: Toxicity in Wistar albino rat assessed as ulcer index at 200 mg/kg, ip administered once daily for 3 days. Format: organism-based. Further details: dose 200 mg/kg, route intraperitoneal. The note with it: in vivo, 72 h. Put shortly:
as §2

Regarding `N#Cc1c(N)nc2[nH]c(=S)[nH]c(=O)c2c1-c1ccc(N2CCCCC2)cc1`, the Activity was determined as 36% in the series on Rattus norvegicus [1]; 47% with Mus musculus [2]; 51% in the series on Rattus norvegicus [3]; 63% in the series on Mus musculus [4]; 64% in the series on Mus musculus [5]; 45% with Rattus norvegicus [6]. Further, the Activity in the series with Mus musculus [7] worked out at 46%; in the series with Mus musculus [8], 51%; in the series with Rattus norvegicus [9], 29%; with Rattus norvegicus [10], 45%; with Mus musculus [12], 69%; in the series with Rattus norvegicus [13], 37%. For the same compound, the Activity with Mus musculus [14] is 39%; in the series with Rattus norvegicus [15], 35%; in the series on Rattus norvegicus [16], 49%; in the series with Mus musculus [17] it was 55%. Moreover, the UI in the series with Rattus norvegicus [11] was determined as 0.58.
With `Nc1ncnc2nc3[nH]c(=S)[nH]c(=O)c3c(-c3ccc(N4CCCCC4)cc3)c12`, the Activity with Rattus norvegicus [1] turned out to be 39%; in the series with Mus musculus [2] it was 38%; in the series with Rattus norvegicus [3], 48%; in the series on Mus musculus [4], 55%; in the series with Rattus norvegicus [6], 40%; in the series on Mus musculus [7] it was 41%. The Activity came out at 49% in the series with Mus musculus [8]; 32% with Rattus norvegicus [9]; 42% in the series with Rattus norvegicus [10]; 57% in the series with Mus musculus [18]; 59% with Mus musculus [12]; 39% in the series on Rattus norvegicus [13]. Further, the Activity in the series with Mus musculus [14] was found to be 32%; in the series with Rattus norvegicus [15], 33%; with Rattus norvegicus [16], 45%; in the series with Mus musculus [17], 52%. Moreover, in the series on Rattus norvegicus [11], the UI was found to be 0.58.
For `Nc1ncnc2nc3[nH]c(=S)[nH]c(=O)c3c(-c3ccc(N4CCOCC4)cc3)c12`, the Activity with Rattus norvegicus [1] came out at 38%; in the series on Mus musculus [2], 36%; in the series on Rattus norvegicus [3], 49%; in the series with Mus musculus [4], 55%; in the series on Rattus norvegicus [6], 42%; in the series on Mus musculus [7] it was 38%. The Activity came out at 43% in the series on Mus musculus [8]; 30% with Rattus norvegicus [9]; 43% in the series with Rattus norvegicus [10]; 57% in the series with Mus musculus [18]; 58% with Mus musculus [12]; 40% with Rattus norvegicus [13]. Also, the Activity in the series with Mus musculus [14] was 27%; in the series on Rattus norvegicus [15], 35%; with Rattus norvegicus [16], 47%; with Mus musculus [17], 46%. The UI in the series on Rattus norvegicus [11] was 0.7.
As for `Nc1nc(=O)[nH]c2nc3[nH]c(=S)[nH]c(=O)c3c(-c3ccc(N4CCCCC4)cc3)c12`, the Activity with Rattus norvegicus [1] is recorded as 35%; in the series with Mus musculus [2] it was 44%; with Rattus norvegicus [3], 48%; with Mus musculus [4], 48%; with Rattus norvegicus [6] it was 43%; in the series with Mus musculus [7] it was 39%. Also, the Activity in the series with Mus musculus [8] amounted to 43%; in the series with Rattus norvegicus [9] it was 29%; with Rattus norvegicus [10] it was 40%; in the series with Mus musculus [18] it was 51%; in the series with Mus musculus [12], 53%; with Rattus norvegicus [13], 39%. For the same compound, the Activity in the series on Mus musculus [14] came to 33%; with Rattus norvegicus [15], 33%; in the series on Rattus norvegicus [16] it was 46%; with Mus musculus [17] it was 46%. Moreover, the UI with Rattus norvegicus [11] turned out to be 0.72.
Take `CC(=O)Oc1ccccc1C(=O)O` [ASPIRIN]: the UI with Rattus norvegicus [19] is reported as 1.73.
In the case of `CN1CCN(c2ccc(-c3c4c(N)ncnc4nc4[nH]c(=S)[nH]c(=O)c34)cc2)CC1`, the Activity is given as 38% in the series on Rattus norvegicus [1]; 43% in the series on Mus musculus [2]; 50% in the series with Rattus norvegicus [3]; 50% in the series on Mus musculus [4]; 38% in the series on Rattus norvegicus [6]; 39% in the series with Mus musculus [7]. Besides, the Activity with Mus musculus [8] came out at 43%; in the series with Rattus norvegicus [9], 31%; with Rattus norvegicus [10], 43%; in the series on Mus musculus [18], 58%; with Mus musculus [12], 58%; in the series with Rattus norvegicus [13] it was 37%. Further, the Activity was 36% in the series on Mus musculus [14], 35% in the series with Rattus norvegicus [15], 48% with Rattus norvegicus [16] and 45% in the series on Mus musculus [17]. In the series with Rattus norvegicus [11], the UI stood at 0.69.
